Screens (PubChem)
The list is not random: actives were taken first. Their share in the collection is about 1.8%.
pCIP destab: p/CIP protein destabilization. decrease of EGFP signal, % at 10 µM. Q05BA5. F442A p/CIP-EGFP cells, EGFP fluorescence, 16 h. AID 1984. 0.01% of 290,000 active;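 active = EGFP signal decrease of at least 30% at 10 µM or well 3 SD below plate mean, unless failing retest; inactive = the rest, including hits failing retest or dose response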
PHOSPHO1 block: blocks human PHOSPHO1 phosphatase activity | 1.1% of 290,000 active | Q8TCT1 | inhibition, % at 13.3 µM | recombinant PHOSPHO1, absorbance phosphatase assay; in the data active = inhibition above about 60%
Target sequence (Q8TCT1 whole entry, looked up): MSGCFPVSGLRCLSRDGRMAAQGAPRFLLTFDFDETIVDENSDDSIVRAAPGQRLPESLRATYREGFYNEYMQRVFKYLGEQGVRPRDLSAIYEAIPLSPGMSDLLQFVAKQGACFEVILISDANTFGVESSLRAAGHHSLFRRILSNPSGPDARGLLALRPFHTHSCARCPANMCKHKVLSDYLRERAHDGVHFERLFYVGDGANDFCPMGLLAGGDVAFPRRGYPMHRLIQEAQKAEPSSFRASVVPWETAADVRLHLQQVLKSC
APOBEC3G inh: inhibitors of human APOBEC3G DNA deaminase; Q9HC16; recombinant A3G, ssDNA deamination FAM/TAMRA fluorescence; inhibition, % at 20 µM; 0.28% of 330,000 active; AID 493012;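 active = inhibition of at least 40% at 20 µM, with no more than 30% in the related APOBEC3A deaminase screen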
A3A deaminase: inhibitors of human APOBEC3A DNA deaminase; recombinant A3A, FAM/TAMRA ssDNA deamination fluorescence; inhibition, % at 20 µM; 0.41% of 330,000 active; AID 493011;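 active = at least 40% inhibition at 20 µM here, with at most 30% in a related deaminase screen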
Tb MetRS inh: blocks T. brucei methionyl-tRNA synthetase activity | purified T. brucei MetRS, ATP depletion, Kinase-Glo luminescence | inhibition, % at 11.9 µM | 0.4% of 360,000 active | AID 624268;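 active = inhibition above a per-plate cutoff of the control wells' mean inhibition plus 3 SD, cut at about 5.5% in these data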
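Material: parasite MetRS enzyme / Replication: singlicate, one well per compound / Signal: luminescence of leftover ATP / Schedule: 2 h aminoacylation at 25 °C after 15 min preincubation / Medium: HEPES-MgCl2-KCl buffer plus DTT, spermine, BSA, pyrophosphatase / Doses: 11.9 µM single point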
APOBEC3A confirm: confirmation of human APOBEC3A DNA deaminase inhibitors; shares compounds with A3A deaminase; recombinant A3A, ssDNA deaminase UDG fluorescence assay; inhibition, % at 20 µM; 63% of 1,400 active; AID 493151;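 active = inhibition reaching a set limit, 80% of the first screen's cutoff, at 20 µM in any replicate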
UDG ctr A3A: counter-screen for APOBEC3A inhibitors: UDG; shares compounds with A3A deaminase; UDG counterscreen, FAM/TAMRA uracil oligo fluorescence; inhibition, % at 20 µM; 1,000 tested, under 10 active; call rule not given here
APOBEC3G confirm: confirmation of human APOBEC3G DNA deaminase inhibitors. shares compounds with APOBEC3G inh. recombinant A3G ssDNA deaminase, UDG/FAM-TAMRA fluorescence. inhibition, % at 20 µM. 72% of 890 active. AID 493152;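 active = inhibition reaching a set limit in any replicate at 20 µM, the limit being 80% of the first screen's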
UDG A3G counter: inhibits E. coli UDG, flagging false APOBEC3G inhibitors; shares compounds with APOBEC3G inh; UDG counterscreen, FAM/TAMRA oligo fluorescence; inhibition, % at 20 µM; 710 tested, under 10 active; AID 504715;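 active = compounds giving 40% or more inhibition at 20 µM in any one of the three replicates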;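 note: inhibitors lower the FAM signal released by uracil excision and alkaline cleavage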
Of the large screens only hits and unclear results are named; the others gave an inactive call (follow-up assays come after a bar, where shown).

CC(=O)NN1C(=O)c2ccccc2NC1c1cccnc1 (centres undefined)	APOBEC3G inh 53.7 | APOBEC3G confirm inactive
O=C(NCCCn1ccnc1)C(Cl)(Cl)Cl	APOBEC3G inh 43.8 | APOBEC3G confirm inactive
CN1CC[C@]2(c3cccc(O)c3)Cc3nc4ccccc4cc3C[C@H]2C1	none (no result: APOBEC3G inh, A3A deaminase, Tb MetRS inh)
C[N+]1(C)C2CCC1CC(OC(=O)C(CO)c1ccccc1)C2 (centres undefined)	A3A deaminase 67.6 | APOBEC3A confirm 73.9 | UDG ctr A3A inactive
NS(=O)(=O)c1ccc(-c2ccc(C=C3C(=O)NC(=O)NC3=O)o2)cc1	none
O=c1[nH]c(=O)n(CCC2=CCCCC2)c(O)c1/C=N/Nc1cccc2ccccc12	APOBEC3G inh 41.5 | APOBEC3G confirm inactive
O=c1[nH]c(=S)n(C2CCCCC2)c(O)c1/C=N/N1CCOCC1	none
C[n+]1ccc(-c2ccncc2)cc1	PHOSPHO1 block 91.7, A3A deaminase 74.1 | APOBEC3A confirm 76.6 | UDG ctr A3A inactive
C[N+]1(C)C2CCC1CC(OC(=O)c1ccccc1)C2 (centres undefined)	A3A deaminase 50.5 | APOBEC3A confirm 67.0 | UDG ctr A3A inactive
Cc1ccc2c(c1)C1CN(C)CCC1N2C(=O)c1cccs1 (centres undefined)	none
NS(=O)(=O)c1ccc(-c2ccc(C=C3C(=O)NC(=S)NC3=O)o2)cc1	APOBEC3G inh 47.9 (no result: Tb MetRS inh) | APOBEC3G confirm 47.1
COc1cc2c(cc1OC)-c1c(OC)c(OC)cc3c1[C@H](C2)[N+](C)(C)CC3	A3A deaminase 83.1 | APOBEC3A confirm 71.0 | UDG ctr A3A inactive
C[N+]1(C)[C@@H]2CC[C@H]1CC(OC(=O)C(CO)c1ccccc1)C2 (some centres undefined)	none
Cn1c(NN=O)nc2ccccc21	APOBEC3G inh 58.9 | APOBEC3G confirm 28.4 | UDG A3G counter inactive
CCC(C)n1c(O)c(/C=N/Nc2ccccc2)c(=O)[nH]c1=S (centres undefined)	APOBEC3G inh 48.8 | APOBEC3G confirm inactive
CN1C2CCC1CC(OC(=O)c1ccc(Cl)cc1)C2 (centres undefined)	none
O=C(Cc1c[nH]c2ccccc12)NNCc1ccc(N(CCCl)CCCl)cc1	none (no result: pCIP destab, PHOSPHO1 block, APOBEC3G inh, A3A deaminase)
CCC12CN3CC(CC)(CN(C1)C3c1cccnc1)C2=O (centres undefined)	none
O=c1[nH]c(=S)n(C2CC2)c(O)c1/C=N/Nc1cccc2ccccc12	APOBEC3G inh 55.0 | APOBEC3G confirm inactive
O=C1NCN(c2ccccc2)C12CCN(C(c1cc3ccccc3o1)c1nnnn1-c1ccc3c(c1)OCCO3)CC2 (centres undefined)	none (no result: pCIP destab, PHOSPHO1 block, APOBEC3G inh, A3A deaminase)
CCC(CO)(C(=O)OC1C[N+]2(C)CCC1CC2)c1ccccc1 (centres undefined)	A3A deaminase 55.9 | APOBEC3A confirm 70.5 | UDG ctr A3A inactive
CC(C)(C)C(=O)c1cn(CC(=O)NCc2ccco2)c2ccccc12	A3A deaminase 59.0 | APOBEC3A confirm 45.5 | UDG ctr A3A inactive
COC(=O)C1=CCCN(C)C1	none
O=c1[nH]c(=O)n(CCC2=CCCCC2)c(O)c1/C=N/Nc1ccccc1	none
